In ChEMBL document CHEMBL4152204, “Discovery of N-hydroxy-3-alkoxybenzamides as direct acid sphingomyelinase inhibitors using a ligand-based pharmacophore model” (Eur J Med Chem, 2018):
Activity calls are given as the source filed them. The calls are words filed in the database; no cut-off is given here.

Legend:
[1] = biological target: T1, Sphingomyelin phosphodiesterase (Homo sapiens, UniProt P17405); test: Inhibition of acid sphingomyelinase in human HuH7 cell lysate using NBD-sphingomyelin as substrate after 30 mins by TLC based fluorescence assay
T1 sequence (P17405 whole entry): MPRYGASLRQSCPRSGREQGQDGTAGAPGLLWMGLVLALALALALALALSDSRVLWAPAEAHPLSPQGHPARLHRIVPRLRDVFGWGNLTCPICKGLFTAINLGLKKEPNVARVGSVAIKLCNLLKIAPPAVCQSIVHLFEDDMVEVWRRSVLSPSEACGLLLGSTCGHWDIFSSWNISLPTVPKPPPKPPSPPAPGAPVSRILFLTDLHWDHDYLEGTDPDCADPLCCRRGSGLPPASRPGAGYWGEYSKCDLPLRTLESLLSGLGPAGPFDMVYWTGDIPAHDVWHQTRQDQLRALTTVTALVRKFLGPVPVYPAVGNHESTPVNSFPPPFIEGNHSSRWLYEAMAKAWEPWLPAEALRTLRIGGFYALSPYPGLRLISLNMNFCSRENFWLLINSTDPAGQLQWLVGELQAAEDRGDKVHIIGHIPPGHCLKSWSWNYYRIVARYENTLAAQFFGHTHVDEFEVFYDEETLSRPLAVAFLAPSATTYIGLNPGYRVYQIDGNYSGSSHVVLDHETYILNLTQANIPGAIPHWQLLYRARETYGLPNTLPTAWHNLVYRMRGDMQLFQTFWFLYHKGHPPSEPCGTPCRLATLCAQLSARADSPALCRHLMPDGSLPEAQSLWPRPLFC

[2] = biological target: T2, Sphingomyelin phosphodiesterase (Homo sapiens) (UniProt P17405); test: Competitive inhibition of acid sphingomyelinase in human HuH7 cell lysate using varying levels of NBD-sphingomyelin as substrate at 0.5 to 5 uM after 30 mins by Lineweaver-Burk analysis; details: in the assay text read “after 10 mins” for “after 30 mins”
T2 sequence (whole entry): T1 sequence (P17405 whole entry)
Method in brief: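 Kinetics using the lysate ASM protocol, NBD-SM at 1.35, 1.89, 2.70, 4.54 and 13.5 µM per inhibitor level (0.5, 1.0, 5 µM); reaction stopped after 10 min; NBD-ceramide quantified by HPLC against a standard curve; Lineweaver-Burk plots by linear regression; triplicate.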

[3] = biological target: T3, Sphingomyelin phosphodiesterase (Mus musculus) (UniProt Q04519); test: Inhibition of acid sphingomyelinase in mouse NIH/3T3 cells assessed as ceramide levels at 5 uM after 20 hrs by LC-MS/MS analysis relative to control; assay type: cell-based
T3 sequence (whole entry): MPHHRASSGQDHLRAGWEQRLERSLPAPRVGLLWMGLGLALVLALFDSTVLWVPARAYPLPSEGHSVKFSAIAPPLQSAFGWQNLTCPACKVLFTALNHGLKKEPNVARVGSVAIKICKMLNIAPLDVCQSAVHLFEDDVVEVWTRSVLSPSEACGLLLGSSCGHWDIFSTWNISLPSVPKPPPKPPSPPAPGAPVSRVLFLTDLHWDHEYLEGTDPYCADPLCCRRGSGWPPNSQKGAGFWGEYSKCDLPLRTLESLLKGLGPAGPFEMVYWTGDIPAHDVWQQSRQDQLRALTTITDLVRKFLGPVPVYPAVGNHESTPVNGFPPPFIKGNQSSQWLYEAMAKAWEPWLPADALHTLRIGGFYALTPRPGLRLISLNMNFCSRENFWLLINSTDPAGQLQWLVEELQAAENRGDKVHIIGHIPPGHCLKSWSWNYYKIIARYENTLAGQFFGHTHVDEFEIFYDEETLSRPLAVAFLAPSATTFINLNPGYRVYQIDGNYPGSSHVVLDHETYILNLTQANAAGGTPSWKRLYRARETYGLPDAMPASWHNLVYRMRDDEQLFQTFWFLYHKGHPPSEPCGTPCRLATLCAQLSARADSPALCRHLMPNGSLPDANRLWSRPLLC
Method in brief: (§1)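 NIH3T3 cells in DMEM with 10% FBS, 37 °C, 5% CO₂; at 90% confluence given fresh medium plus inhibitor (5, 10, 20 µM) for 20 h; total ceramides and sphingomyelin quantified by LC-MS-MS versus untreated control; mean ± SD of three independent experiments, Student's t-test.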

[4] = biological target: T3, Sphingomyelin phosphodiesterase (Mus musculus); test: Inhibition of acid sphingomyelinase in mouse NIH/3T3 cells assessed as increase in […] level at 10 uM after 20 hrs by LC-MS/MS analysis relative to control; assay type: cell-based; set-up: scale not given: the % may be the effect or the level left; method in brief: as §1
[5] = biological target: T3, Sphingomyelin phosphodiesterase (Mus musculus); test: Inhibition of acid sphingomyelinase in mouse NIH/3T3 cells assessed as increase in […] level at 20 uM after 20 hrs by LC-MS/MS analysis relative to control; assay type: cell-based; set-up: scale not given: the % may be the effect or the level left; method in brief: as §1
NIH3T3 [6] = test: Cytoprotective activity against UV-induced apoptosis in mouse NIH/3T3 cells assessed as late apoptotic cells at 10 uM preincubated for 20 hrs followed by UV irradiation for 5 mins and measured after 24 hrs by flow cytometric analysis (reference value: 6.4%); assay type: functional
NIH3T3 [7] = test: Cytoprotective activity against UV-induced apoptosis in mouse NIH/3T3 cells assessed as necrotic cells at 10 uM preincubated for 20 hrs followed by UV irradiation for 5 mins and measured after 24 hrs by flow cytometric analysis (reference value: 1.5%); assay type: functional
NIH3T3 [8] = test: Cytoprotective activity against UV-induced apoptosis in mouse NIH/3T3 cells assessed as viable cells at 20 uM preincubated for 20 hrs followed by UV irradiation for 5 mins and measured after 24 hrs by flow cytometric analysis (reference value: 12.6%); assay type: functional; details: NIH3T3, light or radiation study, read-out: Activity
NIH3T3 [9] = test: Cytoprotective activity against UV-induced apoptosis in mouse NIH/3T3 cells assessed as viable cells at 40 uM preincubated for 20 hrs followed by UV irradiation for 5 mins and measured after 24 hrs by flow cytometric analysis (reference value: 12.6%); assay type: functional; details: NIH3T3, light or radiation study, read-out: Activity
NIH3T3 [10] = test: Cytoprotective activity against UV-induced apoptosis in mouse NIH/3T3 cells assessed as necrotic cells at 40 uM preincubated for 20 hrs followed by UV irradiation for 5 mins and measured after 24 hrs by flow cytometric analysis (reference value: 1.5%); assay type: functional
NIH3T3 [11] = test: Cytoprotective activity against UV-induced apoptosis in mouse NIH/3T3 cells assessed as viable cells at 60 uM preincubated for 20 hrs followed by UV irradiation for 5 mins and measured after 24 hrs by flow cytometric analysis (reference value: 12.6%); assay type: functional; details: NIH3T3, light or radiation study, read-out: Activity
NIH3T3 [12] = test: Cytoprotective activity against UV-induced apoptosis in mouse NIH/3T3 cells assessed as early apoptotic cells at 60 uM preincubated for 20 hrs followed by UV irradiation for 5 mins and measured after 24 hrs by flow cytometric analysis (reference value: 79.5%); assay type: functional
NIH3T3 [13] = test: Cytoprotective activity against UV-induced apoptosis in mouse NIH/3T3 cells assessed as late apoptotic cells at 60 uM preincubated for 20 hrs followed by UV irradiation for 5 mins and measured after 24 hrs by flow cytometric analysis (reference value: 6.4%); assay type: functional
NIH3T3 [14] = test: Inhibition of LPS-induced IL-8 production in mouse NIH/3T3 cells at 2.5 uM preincubated for 20 hrs followed by LPS-stimulation and measured after 6 hrs by ELISA; assay type: functional, cell-based
Method in brief: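 NIH3T3 cells (DMEM, 10% FBS) seeded at 2*10⁵ per well overnight, inhibitor 20 h, then LPS to 50 ng/mL for a further 6 h; IL-6 or IL-8 measured by ELISA; compared with LPS-only and control groups.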

IC50 [1]: 480 nM | inhibition [2]: Active | inhibition [3]: 26.1% | Activity [4]: 36.4% | Activity [5]: 37.5%
SMILES: CCCCCCCCCCOc1cc(C(=O)NO)ccc1OC
Activity (NIH3T3 [6]): 11% | Activity (NIH3T3 [7]): 0% | viability at 20 µM (NIH3T3 [8]): 54.7% | viability at 40 µM (NIH3T3 [9]): 50.9% | Activity (NIH3T3 [10]): 0.1% | viability at 60 µM (NIH3T3 [11]): 36.2% | Activity (NIH3T3 [12]): 55.7% | Activity (NIH3T3 [13]): 7.5% | inhibition (NIH3T3 [14]): inactive
